Test results reported in ChEMBL document CHEMBL4715745, “Synthesis and biological evaluation of novel FK228 analogues as potential isoform selective HDAC inhibitors” (Eur J Med Chem, 2016).

Columns and labels:
[1] = tested on: SNB-78; assay: Growth inhibition of human SNB-78 cells measured after 48 hrs by sulforhodamine B assay; format: functional
Method in brief: (§1)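 Panel of 39 human cancer cell lines tested at the Japanese Foundation for Cancer Research. Five concentrations per compound, spanning 10⁻¹¹–10⁻⁷ M, 10⁻¹⁰–10⁻⁶ M or 10⁻⁸–10⁻⁴ M, were used to build dose-response curves. GI₅₀ is the concentration giving 50% growth inhibition relative to control.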

[2] = tested on: PC-3; assay: Growth inhibition of human PC-3 cells measured after 48 hrs by sulforhodamine B assay; format: functional; method in brief: as §1
[3] = tested on: RXF 631; assay: Growth inhibition of human RXF 631 cells measured after 48 hrs by sulforhodamine B assay; format: functional; method in brief: as §1
[4] = tested on: MKN-7; assay: Growth inhibition of human MKN-7 cells measured after 48 hrs by sulforhodamine B assay; format: functional; method in brief: as §1
[5] = tested on: NCI-H23; assay: Growth inhibition of human NCI-H23 cells measured after 48 hrs by sulforhodamine B assay; format: functional; method in brief: as §1
[6] = tested on: SF-539; assay: Growth inhibition of human SF-539 cells measured after 48 hrs by sulforhodamine B assay; format: functional; method in brief: as §1
[7] = tested on: SNB-75; assay: Growth inhibition of human SNB-75 cells measured after 48 hrs by sulforhodamine B assay; format: functional; method in brief: as §1
[8] = tested on: A549; assay: Growth inhibition of human A549 cells measured after 48 hrs by sulforhodamine B assay; format: functional; method in brief: as §1
[9] = tested on: OVCAR-5; assay: Growth inhibition of human OVCAR-5 cells measured after 48 hrs by sulforhodamine B assay; format: functional; method in brief: as §1
[10] = tested on: NCI-H460; assay: Growth inhibition of human NCI-H460 cells measured after 48 hrs by sulforhodamine B assay; format: functional; method in brief: as §1
[11] = tested on: MKN-1; assay: Growth inhibition of human MKN-1 cells measured after 48 hrs by sulforhodamine B assay; format: functional; method in brief: as §1
[12] = tested on: OVCAR-4; assay: Growth inhibition of human OVCAR-4 cells measured after 48 hrs by sulforhodamine B assay; format: functional; method in brief: as §1
[13] = Growth inhibition of human HBC5 cells measured after 48 hrs by sulforhodamine B assay; format: functional; method in brief: as §1
[14] = tested on: MCF7; assay: Growth inhibition of human MCF7 cells measured after 48 hrs by sulforhodamine B assay; format: functional; method in brief: as §1
[15] = tested on: DU-145; assay: Growth inhibition of human DU-145 cells measured after 48 hrs by sulforhodamine B assay; format: functional; method in brief: as §1
[16] = tested on: DMS-273; assay: Growth inhibition of human DMS-273 cells measured after 48 hrs by sulforhodamine B assay; format: functional; method in brief: as §1
[17] = tested on: SF-268; assay: Growth inhibition of human SF-268 cells measured after 48 hrs by sulforhodamine B assay; format: functional; method in brief: as §1
[18] = tested on: OVCAR-8; assay: Growth inhibition of human OVCAR-8 cells measured after 48 hrs by sulforhodamine B assay; format: functional; method in brief: as §1
[19] = target: T1, Protein deacetylase HDAC6 (Mus musculus, UniProt Q9Z2V5); assay: Inhibition of mouse HDAC6 expressed in 293T cells using Ac-KGLGK(Ac)-MCA as substrate incubated for 30 mins in presence of 0.1 mM DTT by fluorescence plate reader assay; design: species or system HEK293T
T1 sequence (Q9Z2V5 whole entry): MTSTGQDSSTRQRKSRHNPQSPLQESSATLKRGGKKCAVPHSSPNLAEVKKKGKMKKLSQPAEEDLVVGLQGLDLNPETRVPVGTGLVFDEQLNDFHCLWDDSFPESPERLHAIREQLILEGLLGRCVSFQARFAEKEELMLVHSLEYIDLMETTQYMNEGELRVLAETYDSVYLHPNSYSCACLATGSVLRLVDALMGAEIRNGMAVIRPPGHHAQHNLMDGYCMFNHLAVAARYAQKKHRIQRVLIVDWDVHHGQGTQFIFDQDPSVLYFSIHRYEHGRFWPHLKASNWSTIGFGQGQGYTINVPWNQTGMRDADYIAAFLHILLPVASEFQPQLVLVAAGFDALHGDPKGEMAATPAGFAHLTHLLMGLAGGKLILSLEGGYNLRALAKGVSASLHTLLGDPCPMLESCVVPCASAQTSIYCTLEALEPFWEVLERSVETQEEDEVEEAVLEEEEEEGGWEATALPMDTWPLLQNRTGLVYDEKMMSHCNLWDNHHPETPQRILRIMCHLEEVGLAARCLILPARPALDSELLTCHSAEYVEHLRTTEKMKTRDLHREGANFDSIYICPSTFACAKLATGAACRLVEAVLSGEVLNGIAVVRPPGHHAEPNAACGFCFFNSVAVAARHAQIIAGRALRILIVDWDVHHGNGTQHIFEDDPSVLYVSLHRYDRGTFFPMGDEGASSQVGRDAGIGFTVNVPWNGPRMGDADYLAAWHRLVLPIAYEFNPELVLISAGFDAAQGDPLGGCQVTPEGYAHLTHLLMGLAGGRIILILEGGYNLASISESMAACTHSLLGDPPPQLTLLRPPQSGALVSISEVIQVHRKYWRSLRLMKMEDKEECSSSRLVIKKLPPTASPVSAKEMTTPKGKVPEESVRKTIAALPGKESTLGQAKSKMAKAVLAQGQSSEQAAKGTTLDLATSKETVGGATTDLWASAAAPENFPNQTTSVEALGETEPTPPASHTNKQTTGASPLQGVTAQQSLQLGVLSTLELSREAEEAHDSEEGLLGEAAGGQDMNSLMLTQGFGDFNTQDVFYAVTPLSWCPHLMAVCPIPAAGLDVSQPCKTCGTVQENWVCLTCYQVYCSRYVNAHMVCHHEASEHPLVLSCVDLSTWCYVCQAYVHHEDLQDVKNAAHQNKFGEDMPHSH
Method in brief: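 HDAC enzyme assay run in the presence of 0.1 mM dithiothreitol (DTT); IC₅₀ determined.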

[20] = tested on: HCT-116; assay: Growth inhibition of human HCT-116 cells measured after 48 hrs by sulforhodamine B assay; format: functional; method in brief: as §1
[21] = tested on: HT-29; assay: Growth inhibition of human HT-29 cells measured after 48 hrs by sulforhodamine B assay; format: functional; method in brief: as §1
[22] = tested on: HCC 2998; assay: Growth inhibition of human HCC 2998 cells measured after 48 hrs by sulforhodamine B assay; format: functional; method in brief: as §1
[23] = tested on: SF-295; assay: Growth inhibition of human SF-295 cells measured after 48 hrs by sulforhodamine B assay; format: functional; method in brief: as §1
[24] = Growth inhibition of human HBC4 cells measured after 48 hrs by sulforhodamine B assay; format: functional; method in brief: as §1
[25] = tested on: OVCAR-3; assay: Growth inhibition of human OVCAR-3 cells measured after 48 hrs by sulforhodamine B assay; format: functional; method in brief: as §1
[26] = tested on: U-251; assay: Growth inhibition of human U-251 cells measured after 48 hrs by sulforhodamine B assay; format: functional; method in brief: as §1
[27] = tested on: MKN-74; assay: Growth inhibition of human MKN-74 cells measured after 48 hrs by sulforhodamine B assay; format: functional; method in brief: as §1
[28] = tested on: DMS-114; assay: Growth inhibition of human DMS-114 cells measured after 48 hrs by sulforhodamine B assay; format: functional; method in brief: as §1
[29] = tested on: NCI-H522; assay: Growth inhibition of human NCI-H522 cells measured after 48 hrs by sulforhodamine B assay; format: functional; method in brief: as §1
[30] = tested on: SK-OV-3; assay: Growth inhibition of human SK-OV-3 cells measured after 48 hrs by sulforhodamine B assay; format: functional; method in brief: as §1
[31] = tested on: HCT-15; assay: Growth inhibition of human HCT-15 cells measured after 48 hrs by sulforhodamine B assay; format: functional; method in brief: as §1
[32] = tested on: St-4; assay: Growth inhibition of human St-4 cells measured after 48 hrs by sulforhodamine B assay; format: functional; method in brief: as §1
[33] = tested on: ACHN; assay: Growth inhibition of human ACHN cells measured after 48 hrs by sulforhodamine B assay; format: functional; method in brief: as §1
[34] = tested on: NCI-H226; assay: Growth inhibition of human NCI-H226 cells measured after 48 hrs by sulforhodamine B assay; format: functional; method in brief: as §1
[35] = tested on: MDA-MB-231; assay: Growth inhibition of human MDA-MB-231 cells measured after 48 hrs by sulforhodamine B assay; format: functional; method in brief: as §1
[36] = tested on: KM12; assay: Growth inhibition of human KM12 cells measured after 48 hrs by sulforhodamine B assay; format: functional; method in brief: as §1
[37] = tested on: LOX IMVI; assay: Growth inhibition of human LOX IMVI cells measured after 48 hrs by sulforhodamine B assay; format: functional; method in brief: as §1
[38] = target: Histone deacetylase 1 (Homo sapiens, UniProt Q13547); assay: Inhibition of human HDAC1 expressed in 293T cells using Ac-KGLGK(Ac)-MCA as substrate incubated for 30 mins in presence of 0.1 mM DTT by fluorescence plate reader assay; design: species or system HEK293T
Histone deacetylase 1, sequence (Q13547 whole entry): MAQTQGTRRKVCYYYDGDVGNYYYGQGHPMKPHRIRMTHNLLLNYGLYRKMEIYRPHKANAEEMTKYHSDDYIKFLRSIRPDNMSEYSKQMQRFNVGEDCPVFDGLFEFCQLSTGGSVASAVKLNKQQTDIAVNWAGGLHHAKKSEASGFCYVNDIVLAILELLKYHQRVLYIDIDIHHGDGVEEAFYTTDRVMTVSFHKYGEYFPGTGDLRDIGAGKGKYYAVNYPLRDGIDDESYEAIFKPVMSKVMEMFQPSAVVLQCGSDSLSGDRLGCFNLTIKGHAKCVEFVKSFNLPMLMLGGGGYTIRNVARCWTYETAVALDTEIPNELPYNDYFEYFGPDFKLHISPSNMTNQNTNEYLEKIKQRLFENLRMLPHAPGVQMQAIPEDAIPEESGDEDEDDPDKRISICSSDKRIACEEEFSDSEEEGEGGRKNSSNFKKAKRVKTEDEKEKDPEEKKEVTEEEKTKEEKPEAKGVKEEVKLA

[39] = tested on: MKN-45; assay: Growth inhibition of human MKN-45 cells measured after 48 hrs by sulforhodamine B assay; format: functional; method in brief: as §1
[40] = tested on: MKN-28; assay: Growth inhibition of human MKN-28 cells measured after 48 hrs by sulforhodamine B assay; format: functional; method in brief: as §1
[41] = Growth inhibition of human BSY1 cells measured after 48 hrs by sulforhodamine B assay; format: functional; conditions: BSY-1; method in brief: as §1
[42] = Selectivity index, ratio of IC50 for mouse HDAC6 expressed in 293T cells to IC50 for human HDAC1 expressed in 293T cells using Ac-KGLGK(Ac)-MCA as substrate incubated for 30 mins in presence of 0.1 mM DTT by fluorescence plate reader assay; conditions: 0.5 h
Method in brief: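 Ratio of HDAC6 IC₅₀ to HDAC1 IC₅₀, taken as selectivity for class I HDAC1 over class II HDAC6. Both enzyme assays were run in the presence of 0.1 mM DTT.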

SMILES: CC(C)[C@H]1NC(=O)C[C@H]2/C=C/CCSSC[C@@H](NC1=O)C(=O)NCC(=O)NCC(=O)O2
- GI50 [1]: 0.61 µM
- GI50 [2]: 11 µM
- GI50 [3]: 91 µM
- GI50 [4]: 47 µM
- GI50 [5]: 36 µM
- GI50 [6]: 3.3 µM
- GI50 [7]: 0.95 µM
- GI50 [8]: 10 µM
- GI50 [9]: 3.1 µM
- GI50 [10]: 15 µM
- GI50 [11]: 12 µM
- GI50 [12]: 46 µM
- GI50 [13]: 39 µM
- GI50 [14]: 33 µM
- GI50 [15]: 5.4 µM
- GI50 [16]: 47 µM
- GI50 [17]: 12 µM
- GI50 [18]: 18 µM
- IC50 [19]: 1.32 µM
- GI50 [20]: 2.5 µM
- GI50 [21]: 2.7 µM
- GI50 [22]: 13 µM
- GI50 [23]: 40 µM
- GI50 [24]: 13 µM
- GI50 [25]: 13 µM
- GI50 [26]: 17 µM
- GI50 [27]: 16 µM
- GI50 [28]: 5.2 µM
- GI50 [29]: 0.68 µM
- GI50 [30]: 12 µM
- GI50 [31]: 100 µM
- GI50 [32]: 81 µM
- GI50 [33]: 43 µM
- GI50 [34]: 61 µM
- GI50 [35]: 9.2 µM
- GI50 [36]: 12 µM
- GI50 [37]: 2.9 µM
- IC50 [38]: 0.0924 µM
- GI50 [39]: 100 µM
- GI50 [40]: 95 µM
- GI50 [41]: 18 µM
- Ratio IC50 [42]: 14

SMILES: CC(C)[C@H]1NC(=O)C[C@H]2/C=C/CCSSC[C@@H](NC1=O)C(=O)N[C@H](C)C(=O)NCC(=O)O2
- GI50 [1]: 0.01 µM
- GI50 [2]: 0.07 µM
- GI50 [3]: 0.11 µM
- GI50 [4]: 0.26 µM
- GI50 [5]: 0.031 µM
- GI50 [6]: 0.01 µM
- GI50 [7]: 0.01 µM
- GI50 [8]: 0.015 µM
- GI50 [9]: 0.014 µM
- GI50 [10]: 0.015 µM
- GI50 [11]: 0.036 µM
- GI50 [12]: 0.1 µM
- GI50 [13]: 0.16 µM
- GI50 [14]: 0.037 µM
- GI50 [15]: 0.021 µM
- GI50 [16]: 0.089 µM
- GI50 [17]: 0.031 µM
- GI50 [18]: 0.031 µM
- IC50 [19]: 1.01 µM
- GI50 [20]: 0.01 µM
- GI50 [21]: 0.013 µM
- GI50 [22]: 0.014 µM
- GI50 [23]: 0.071 µM
- GI50 [24]: 0.03 µM
- GI50 [25]: 0.022 µM
- GI50 [26]: 0.019 µM
- GI50 [27]: 0.035 µM
- GI50 [28]: 0.017 µM
- GI50 [29]: 0.01 µM
- GI50 [30]: 0.019 µM
- GI50 [31]: 6.7 µM
- GI50 [32]: 0.41 µM
- GI50 [33]: 0.27 µM
- GI50 [34]: 0.11 µM
- GI50 [35]: 0.021 µM
- GI50 [36]: 0.02 µM
- GI50 [37]: 0.011 µM
- IC50 [38]: 0.0021 µM
- GI50 [39]: 0.5 µM
- GI50 [40]: 0.44 µM
- GI50 [41]: 0.036 µM
- Ratio IC50 [42]: 480
